DTT redox prof = compounds producing H2O2 with reducing agent – biochemical, NIH compound library profiling, artefact control for MLSCN library redox annotation, primary screen | DTT-dependent redox cycling H2O2, phenol red/HRP absorbance; 100% = 100 µM peroxide control, 0% = buffer | activation, % at 10 µM | actives 0.03% (n = 200,000) | AID 878;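 active = activation of at least 50% relative to the plate's high and low controls in the primary single-dose screen; inactive = activation below 50%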;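 also: compound incubated with DTT at 0.8 mM final as the reducing agent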
FXIa inh = factor XIa (human) inhibition; P03951; inhibition, % at 5 µM; actives 0.14% (n = 220,000); purified FXIa, Boc-Glu-Ala-Arg-AMC fluorogenic substrate; AID 798;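 active = inhibition of at least 40%; inactive = inhibition below 40%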;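 also: fluorescence of freed AMC excited at 355 nm; 0% = enzyme without compound and 100% = no enzyme blank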
S1P3 antag = S1P3 (human) receptor antagonism. inhibition, % at 4.98 µM. CHO S1P3 NFAT-BLA reporter, FRET fluorescence, antagonist mode. AID 485. actives 0.27% (n = 170,000). Q99500;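 active = inhibition above the plate cutoff, the mean inhibition of test wells on that plate plus 3 SD, cut at about 28% in these data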;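 also: cells challenged with S1P at its EC80 of 0.8 µM; blue over green emission ratio from cleaved BLA substrate after 4 h stimulation; 0% = S1P-stimulated wells and 100% = unstimulated DMSO-only wells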
Target sequence (Q99500 whole entry, looked up): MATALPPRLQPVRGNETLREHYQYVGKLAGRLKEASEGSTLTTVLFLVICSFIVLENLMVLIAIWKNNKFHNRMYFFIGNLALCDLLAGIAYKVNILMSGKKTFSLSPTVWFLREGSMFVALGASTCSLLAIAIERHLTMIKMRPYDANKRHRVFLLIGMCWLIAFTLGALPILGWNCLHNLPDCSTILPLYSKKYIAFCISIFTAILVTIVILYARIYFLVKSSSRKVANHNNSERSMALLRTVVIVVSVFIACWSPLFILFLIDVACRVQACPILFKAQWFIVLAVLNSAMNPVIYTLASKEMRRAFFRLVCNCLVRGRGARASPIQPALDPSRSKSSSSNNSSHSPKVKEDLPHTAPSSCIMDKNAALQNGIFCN
Thrombin inh = inhibitors of human thrombin. inhibition, % at 5 µM. actives 0.26% (n = 220,000). alpha-thrombin, Boc-VPR-AMC fluorogenic substrate cleavage;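 active = inhibition at or above 40%; inactive = inhibition below 40%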;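 also: 0% = enzyme with no compound and 100% = wells without enzyme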
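System: human alpha-thrombin protein; Compound dosing: one concentration per compound, 5 µM, with 0.2% DMSO; Timing: reaction at room temperature; Technique: AMC fluorescence, 355/460 nm; Controls: enzyme without compound as high, wells lacking enzyme as low.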
KLK5 inh = inhibitors of human kallikrein 5 | recombinant hK5, fluorogenic AMC substrate cleavage | inhibition, % at 5 µM | actives 0.59% (n = 210,000) | AID 873;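 active = inhibition of 40% or more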;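 also: 0% = enzyme controls without compound and 100% = no-enzyme blanks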
Target sequence (Q9Y337 67-293 limits assumed): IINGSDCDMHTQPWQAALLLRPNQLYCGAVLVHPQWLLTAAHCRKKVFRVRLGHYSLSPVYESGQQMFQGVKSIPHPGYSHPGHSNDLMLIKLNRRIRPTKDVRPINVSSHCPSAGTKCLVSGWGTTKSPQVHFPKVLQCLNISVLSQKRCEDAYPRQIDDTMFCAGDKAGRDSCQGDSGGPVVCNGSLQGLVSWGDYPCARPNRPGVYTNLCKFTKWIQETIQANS
FXIIa inh = inhibitors of human coagulation factor XIIa. inhibition, % at 5 µM. P00748. actives 0.3% (n = 220,000). purified FXIIa, Boc-QGR-AMC fluorogenic substrate, 2 h. AID 800; in the data active = inhibition above about 40%;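 also: 0% = enzyme with no compound and 100% = blank without enzyme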
Starred values were filed as active, the others as inactive; . = no result shown. Compounds with a hit are over-represented: about 1.2% of the library has one in this group of screens.

SMILES	DTT redox prof	FXIa inh	S1P3 antag	Thrombin inh	KLK5 inh	FXIIa inh
Cn1nc(C(F)(F)F)c(-c2ccccc2)c1NC(=O)CCC(=O)O	.	26.7	-2.7	30.8	43.2*	30.2
CS(=O)(=O)N1CCN(C(=O)c2ccccc2F)CC1	0.9	7.8	-10.1	6.7	115.7*	8.2
S=C1NC2=C(C(c3ccc(Br)cc3)N1)N1CCC2CC1 (stereo not drawn)	2.6	3.1	.	20.4	75.6*	22.7
COc1ccc(C(=O)NCC(=O)OCC(=O)Nc2cccc(S(=O)(=O)N3CCCC3)c2)cc1	.	-1.2	-24.2	-2.1	-0.4	5.3
O=C(c1ccc([N+](=O)[O-])cc1)N1CCN(Cc2ccccc2[N+](=O)[O-])CC1	-0.3	-0.4	4.0	0.8	16.5	5.8
CC(C)(C)c1cc(C(=O)NN)n(Cc2ccc(F)cc2)n1	.	-4.1	4.7	3.2	-0.3	9.6
Nn1c(SCC(=O)N2CCN(S(=O)(=O)c3ccccc3)CC2)nnc1-c1cccs1	0.2	-3.0	.	-4.0	-3.8	11.6
CC(=O)N1C(=O)/C(=C2\SC(=S)N(c3c(C)n(C)n(-c4ccccc4)c3=O)C2=O)c2ccccc21	0.7	-5.8	5.4	50.1*	9.6	5.6
CC1SC(C)C(=O)N(CC(=O)NC2CCCCC2)C1=O (stereo not drawn)	-1.3	-9.3	3.6	0.8	2.0	3.0
CCOC(=O)c1sc(NC(=O)C(C)Sc2nnc(N)s2)nc1C (stereo not drawn)	-0.4	-3.4	-7.8	-2.4	-9.9	7.7
O=C(CCc1nnc(CCCc2ccccc2)o1)NCC(F)(F)F	0.1	1.2	-0.7	-9.6	2.1	10.9
Cc1ccc(-c2[nH]nc3c2C(c2ccoc2)C(C#N)=C(N)O3)cc1C (stereo not drawn)	-0.8	-4.9	-22.4	-2.4	61.8*	-3.2
Cc1nc(SCC(=O)NNC(=O)c2cccs2)[nH]c(=O)c1C	-0.3	-0.7	-23.9	-4.4	3.6	10.4
COC(=O)C1=C(N)Oc2cc(N(C)C)ccc2C1c1ccccc1OC (stereo not drawn)	0.2	1.7	59.7*	1.0	-0.8	-4.4
Nc1nc(-c2ccco2)c(-c2ccco2)s1	2.8	7.0	-16.1	3.5	-12.3	17.8
O=C1N=C(c2ccccc2)S/C1=C\c1cccs1	0.5	34.6	.	61.3*	2.0	36.3
CCN(CC)C(=O)c1ccc(NS(=O)(=O)c2ccc(/C=C/C(=O)O)cc2)cc1	0.3	28.8	-38.4	.	44.1*	23.4
O=C(NC(=S)Nc1ccc(S(=O)(=O)Nc2nccs2)cc1)C1CC1	.	8.2	3.1	-1.1	-0.8	6.9
CN(C)c1ccc(N2CC(C)(C)C2=O)cc1	-1.1	-2.6	-5.0	-17.4	-3.6	3.1
CC(C)Oc1nc(-c2ccc(Cl)cc2)nc2ccccc12	.	4.3	-3.9	2.3	3.2	8.9
Cc1ccc(CSc2nnc(-c3ccncc3)n2CC2CCCO2)cc1 (stereo not drawn)	1.7	8.5	.	18.9	80.8*	25.9
CCC(=O)n1nc(-c2cccnc2)nc1NCc1ccc(OC)cc1	0.8	-0.7	-20.7	99.6*	1.2	9.1
CCOC(=O)CSc1nnc(CNC(=O)c2ccc(S(=O)(=O)N3CCOCC3)cc2)n1C	0.4	5.6	-9.7	-0.1	-24.4	-8.4
O=C(N/N=C/C(Cl)=C\c1ccccc1)c1cnccn1	0.1	7.1	.	17.0	56.3*	17.9
NC(=O)c1cc(C(=O)c2ccc(Cl)cc2)c[nH]1	-0.8	-0.8	-6.0	2.2	-2.2	5.0
SMILES	DTT redox prof	FXIa inh	S1P3 antag	Thrombin inh	KLK5 inh	FXIIa inh
COc1cccc(CNc2ccc([N+](=O)[O-])cc2C)c1	0.3	1.3	-2.5	-9.3	9.1	10.9
CCOC(=O)c1cc2sccc2n1CC(=O)N1c2ccccc2CC1C (stereo not drawn)	2.4	13.0	.	-10.2	-9.0	48.3*
O=C(Nc1ccc(Cl)c(Cl)c1)C1CC(=O)N(c2ccc(Br)cc2)C1 (stereo not drawn)	0.5	13.8	.	49.1*	28.9	19.2
COc1cccc(-c2nn(-c3ccccc3)cc2CN(C)C(C)c2ccon2)c1 (stereo not drawn)	0.6	27.1	-3.7	26.3	45.9*	32.7
Cc1n[nH]c(C)c1CCC(=O)N/N=C/c1c(C)[nH]c2ccccc12	.	1.8	2.5	1.8	2.6	12.2
O=C(COc1ccccc1C(=O)O)Nc1ccc(SC(F)F)cc1	0.2	15.0	-12.3	48.4*	.	16.1
CCOC(=O)C(C)Oc1cccc2c(=O)n(CC(=O)NCCc3ccccc3)ccc12 (stereo not drawn)	.	-1.2	19.2	-8.2	-1.5	3.0
Cc1cc(NC(=O)COc2nnc(-c3ccccc3)c3ccccc23)no1	0.7	7.0	-18.9	12.8	57.7*	23.1
O=S(=O)(Nc1ncnc2sc3c(c12)CCC3)c1ccc2ccccc2c1	0.5	0.4	.	1.4	8.1	13.8
O=C(C[n+]1cccc(CNC(=O)c2ccc(OC(F)F)cc2)c1)Nc1cccc(C(F)(F)F)c1	-0.1	-1.0	-1.5	-6.1	-17.5	5.6
Cc1ccc(CSC2=NCCN2C(=O)c2ccco2)cc1	-0.2	-9.7	2.3	-5.0	41.3*	0.5
CCCc1nc2ccccc2c(C(=O)OCC(=O)NCc2ccc3c(c2)OCO3)c1CC	-0.3	-3.4	-0.5	-2.6	-7.8	0.3
CN(C)C(=O)COC(=O)c1ccccc1OCC(=O)Nc1ccc(SC(F)F)cc1	-0.3	6.5	-5.4	1.6	-8.7	12.5
COC(=O)c1cccc(N2CCCC2=O)c1	.	32.2	9.4	16.0	45.4*	24.9
CN(C)c1ccc(N=Nc2ccccc2C(=O)OCC(=O)NC2CCCC2)cc1	0.5	-4.3	-15.5	-7.8	5.0	4.0
COC(=O)COc1cccc2c(=O)n(CC(=O)NCc3ccc(F)cc3)ccc12	0.7	-4.5	-16.6	-1.0	2.3	2.0
CCN(CC)S(=O)(=O)c1ccc(-n2c(=O)c(C(C)C)c(C)n2C)cc1	0.3	-2.7	-9.5	-6.7	0.1	9.0
COc1ccc(CCNC(=O)C(=O)NCC2CCCO2)cc1OC (stereo not drawn)	-0.2	2.7	.	28.9	50.6*	15.0
CCOC(=O)C(C)n1cnc2sc3c(c2c1=O)CCC3 (stereo not drawn)	-3.8	5.6	-30.6	18.7	40.5*	13.5
O=C(O)c1ccc(Br)cn1	-1.7	1.3	-27.5	0.9	5.7	12.9
Cc1cc(N2C(=O)CC(Cc3ccc(Cl)cc3)C2=O)no1 (stereo not drawn)	2.7	-2.8	.	4.6	40.3*	18.3
COC(=O)c1c(NC(=O)c2ccco2)sc2c1C(C(=O)OC)CC2 (stereo not drawn)	-0.1	0.2	54.5*	0.5	-3.0	12.1
CCc1ccc(NC(=O)COC(=O)CCc2nc3cc(S(=O)(=O)N(CC)CC)ccc3n2C)cc1	0.5	12.1	-7.4	38.7	57.6*	5.8
CCO[C@H]1OC(C(=O)O)=C[C@@H](c2ccc3c(c2)OCO3)[C@@H]1CCCO	0.1	-1.8	-12.1	-2.6	0.3	6.5
O=C(NNc1cc(Cl)ccc1Cl)c1cccs1	.	23.5	-9.1	34.5	54.8*	17.6

Source: PubChem (several laboratories)
